Assay results reported in ChEMBL document CHEMBL1140799, “Novel heterocycle-substituted pyrimidines as inhibitors of NF-kappaB transcription regulation related to TNF-alpha cytokine release” (Bioorg Med Chem Lett, 2008).
Activity calls are given as the source filed them. No cut-off for these calls is given here.

Experiments:
[1] = tested on: Jurkat; experiment: (§1) Inhibition of AP1-mediated transcriptional activation in human Jurkat cells; assay type: cell-based
[2] = target: Glycogen synthase kinase-3 beta (Homo sapiens, UniProt P49841); experiment: Inhibition of GSK3-beta
[3] = (§2) Inhibition of NF-kappaB-mediated transcriptional activation in human A549 cells; assay type: cell-based
[4] = tested on: A549; experiment: as §2; assay type: cell-based
[5] = as §1; assay type: cell-based
[6] = tested on: THP-1; experiment: Inhibition of LPS-induced TNFalpha production in human THP1 cells; assay type: functional, cell-based
In short: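 THP-1 monocytes seeded at 1 × 10⁶ cells/mL in 1% FCS medium and left overnight. Compound pretreatment for 1 h, then LPS stimulation for 24 h. TNF-α in supernatants measured by sandwich ELISA. IC50 is the mean of n = 3 repeat experiments, SD given.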

[7] = tested on: Mus musculus; experiment: Inhibition of LPS-induced TNFalpha release in BALB/c mouse at 50 mg/kg; assay type: functional
In short: (§3)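 Oral dosing of BALB/c mice 30 min before LPS challenge (0.1 mg/kg ip). Serum TNF-α determined 90 min after LPS. BIRB796 (p38 MAP kinase inhibitor) served as reference compound.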

[8] = tested on: Mus musculus; experiment: Inhibition of LPS-induced TNFalpha release in BALB/c mouse at 300 mg/kg relative to […]; assay type: functional; in short: as §3

IC50 [2] | IC50 [3] | Activity [2] | IC50 [5] | Structure (SMILES) | Activity [1] | also measured
320 nM | 10400 nM | – | – | COCCn1cc(-c2ccnc(Nc3ccccc3)n2)c2ccccc21 | inactive | –
– | – | inactive | – | O=C(Nc1n[nH]c2nc(N3CCNCC3)c(F)cc12)C1CC1 | inactive | Activity [4]: inactive
30 nM | 1900 nM | – | 1600 nM | COc1cccc(Nc2nccc(C3=C(c4ccccc4)NN4C=CC=CC34)n2)c1 (configuration not stated) | – | –
140 nM | 7800 nM | – | – | COCCn1cc(-c2ccnc(Nc3cccc(OC)c3)n2)c2ccccc21 | inactive | –
– | 9400 nM | inactive | – | O=C(Nc1n[nH]c2nc(N3CCN(S(=O)(=O)c4ccccc4C(F)(F)F)CC3)c(F)cc12)C1CC1 | inactive | –
– | 10900 nM | inactive | – | COc1ccccc1N1CCN(c2nc3[nH]nc(NC(=O)C4CC4)c3cc2F)CC1 | inactive | Activity [6]: inactive
150 nM | 600 nM | – | 900 nM | C1=CC2C(c3ccnc(Nc4ccccc4)n3)=CNN2C=C1 (configuration not stated) | – | IC50 [6]: 140 nM
60 nM | 1700 nM | – | 700 nM | C1=CC2C(c3ccnc(Nc4ccccc4)n3)=C(c3ccccc3)NN2C=C1 (configuration not stated) | – | –
– | 19300 nM | inactive | – | O=C(Nc1n[nH]c2nc(N3CCN(C(=O)c4ccc(F)cc4F)CC3)c(F)cc12)C1CC1 | inactive | –
– | – | – | – | Cc1ccc(-n2nc(C(C)(C)C)cc2NC(=O)Nc2ccc(OCCN3CCOCC3)c3ccccc23)cc1 [DORAMAPIMOD] | – | inhibition in vivo at 50 mg/kg [7]: 93%
1050 nM | 5600 nM | – | 11400 nM | COCCn1cc(-c2ccnc(Nc3ccccc3)n2)c2cccnc21 | – | –
100 nM | 1000 nM | – | 1800 nM | COc1cccc(Nc2nccc(C3=CNN4C=CC=CC34)n2)c1 (configuration not stated) | – | –
2200 nM | 1400 nM | – | – | COCCn1cc(-c2ccnc(Nc3cccc(OC)c3)n2)c2cccnc21 | inactive | inhibition in vivo at 300 mg/kg [8]: 89%; IC50 [6]: 990 nM
10600 nM | 4300 nM | – | 4900 nM | Cc1ccc(Cl)cc1Nc1nccc(C2=CNN3C=CC=CC23)n1 (configuration not stated) | – | –
– | 13100 nM | inactive | – | COc1ccccc1C(=O)N1CCN(c2nc3[nH]nc(NC(=O)C4CC4)c3cc2F)CC1 | inactive | –
